{"data": "Measured values of several laboratories", "FGFR3 G697C": "Fibroblast growth factor receptor 3 (FGFR3, Homo sapiens, UniProt P22607, G697C)", "FGFR3": "Fibroblast growth factor receptor 3 (FGFR3, Homo sapiens, UniProt P22607)", "note": "Lines come from different studies, so protocols differ."}
{"Structure (SMILES)": "CC1CCCN1c1nccc(-c2cnn3ncccc23)n1 (stereo not shown)", "target": "FGFR3 G697C", "assay": "binding", "setting": "1 µM", "remaining binding": "86%"}
{"Structure (SMILES)": "C[C@@H]1CN(c2ccc3ncc(-c4ccc5[nH]nc(C6CC6)c5c4)n3n2)C[C@H](C)O1", "target": "FGFR3", "assay": "binding, competition with immobilised ligand", "setting": "50 nM", "remaining binding": "100%"}
{"Structure (SMILES)": "c1cncc(-c2cccc(Nc3nccc(NC4CCCCC4)n3)c2)c1", "target": "FGFR3", "assay": "binding, competition with immobilised ligand", "setting": "10 µM", "remaining binding": "60%"}
{"Structure (SMILES)": "COc1ccnn2ncc(-c3ccnc(N(C)C)n3)c12", "target": "FGFR3", "assay": "binding", "setting": "1 µM", "remaining binding": "95%"}
{"Structure (SMILES)": "C=CC(=O)N1CCC(C(=O)NCC(=O)N2CCN(c3nc(-c4cnc(N)nc4C(F)F)nc(N4CCOCC4)n3)CC2)CC1", "target": "FGFR3", "assay": "binding, competition with immobilised ligand", "setting": "1 µM", "remaining binding": "96%"}
{"Structure (SMILES)": "COc1cnc(Nc2cccc(S(N)(=O)=O)c2)nc1N1CCN(c2ccccc2)CC1", "target": "FGFR3", "assay": "binding, competition with immobilised ligand", "setting": "1 µM", "remaining binding": "98%"}
{"Structure (SMILES)": "FC(F)(F)Oc1cccc(-c2cnc3ccc(-c4ccncc4)nn23)c1", "target": "FGFR3", "assay": "cell-free assay, competition with immobilised ligand", "setting": "5 µM", "remaining binding": "86%"}
{"Structure (SMILES)": "CN1CCN(c2ccc(Nc3nccc(-c4ccccc4)n3)cc2C(F)(F)F)CC1", "target": "FGFR3 G697C", "assay": "binding", "setting": "10 µM", "remaining binding": "86%"}
{"Structure (SMILES)": "CCN1CCN(Cc2ccc(C(=O)Nc3ccc(C)c(Oc4ccc5c(c4)CC(=O)N5)c3)cc2C(F)(F)F)CC1", "target": "FGFR3", "assay": "binding, competition with immobilised ligand", "setting": "1 µM", "remaining binding": "100%"}
{"Structure (SMILES)": "C[C@@H](c1cccc(C#N)c1)n1cc(Cl)cc(C(N)=O)c1=N", "target": "FGFR3 G697C", "assay": "cell-free assay, competition with immobilised ligand", "setting": "1 µM", "remaining binding": "79%"}
{"Structure (SMILES)": "C[C@H]1CCN(c2nccc(-c3cnn4ncccc34)n2)C1", "target": "FGFR3", "assay": "binding", "setting": "1 µM", "remaining binding": "100%"}
{"Structure (SMILES)": "C[C@@H](c1ccc(-n2cnc3c(N)ncnc32)cc1)N1CCc2nn(C)c(Cc3ccccc3)c2C1=O", "target": "FGFR3", "assay": "binding, competition with immobilised ligand", "setting": "0.1 µM", "remaining binding": "80%"}
{"Structure (SMILES)": "c1cnn2ncc(-c3ccnc(N4CCC45COC5)n3)c2c1", "target": "FGFR3 G697C", "assay": "binding", "setting": "1 µM", "remaining binding": "86%"}
{"Structure (SMILES)": "O=C(NCCCN1CCOCC1)c1ccc(Nc2nccc(-c3cc4ccccc4s3)n2)cc1", "target": "FGFR3 G697C", "assay": "binding, competition with immobilised ligand", "setting": "1 µM", "remaining binding": "79%"}
{"Structure (SMILES)": "COc1cnc(Nc2cccc(S(N)(=O)=O)c2)nc1N1CCN(c2ccccc2)C(=O)C1", "target": "FGFR3", "assay": "binding, competition with immobilised ligand", "setting": "1 µM", "remaining binding": "100%"}
{"Structure (SMILES)": "COCCOc1nc(-c2ccc(Cl)nc2)nc2c1CN(C(=O)c1ncn3ccccc13)CC2", "target": "FGFR3 G697C", "assay": "cell-free assay, competition with immobilised ligand", "setting": "0.1 µM", "remaining binding": "100%"}
{"Structure (SMILES)": "Nc1ncc2c(n1)-c1c([nH]c3ccc(C#CC4CC4)cc13)CCCC2", "target": "FGFR3", "assay": "binding, competition with immobilised ligand", "setting": "1 µM", "remaining binding": "95%"}
{"Structure (SMILES)": "O=C(c1ccc(Nc2nccc(-c3cc4ccccc4s3)n2)cc1)N1CCC(N2CCCC2)CC1", "target": "FGFR3 G697C", "assay": "binding, competition with immobilised ligand", "setting": "1 µM", "remaining binding": "77%"}
{"Structure (SMILES)": "COc1ccc2cc(OCC3(C(=O)O)CN(C(=O)c4ccc(F)cc4)C3)ccc2c1", "target": "FGFR3 G697C", "assay": "cell-free assay, competition with immobilised ligand", "setting": "1 µM", "remaining binding": "88%"}
{"Structure (SMILES)": "O=C(NCCCN1CCOCC1)c1ccc(Nc2ncc(Cl)c(-c3ccc(Cl)s3)n2)cc1", "target": "FGFR3 G697C", "assay": "binding, competition with immobilised ligand", "setting": "1 µM", "remaining binding": "32%"}
{"Structure (SMILES)": "O=C(NCC1CCOCC1)c1n[nH]cc1NC(=O)c1c(F)cccc1F", "target": "FGFR3", "assay": "binding, competition with immobilised ligand", "setting": "1 µM", "remaining binding": "100%"}
{"Structure (SMILES)": "CN(CCCC(F)(F)F)c1nccc(-c2cnn3ncccc23)n1", "target": "FGFR3", "assay": "binding", "setting": "1 µM", "remaining binding": "93%"}
{"Structure (SMILES)": "Cc1cnc(Nc2ccc(C(=O)N3CCC(N4CCCC4)CC3)cc2)nc1-c1cc2ccccc2s1", "target": "FGFR3 G697C", "assay": "binding, competition with immobilised ligand", "setting": "1 µM", "remaining binding": "16%"}
{"Structure (SMILES)": "CN(C)c1nccc(-c2cnn3ncccc23)n1", "target": "FGFR3 G697C", "assay": "binding", "setting": "1 µM", "remaining binding": "65%"}
{"Structure (SMILES)": "O=C(c1ccc(Nc2ncc(Cl)c(-c3cc4ccccc4s3)n2)cc1)N1CCC(N2CCCC2)CC1", "target": "FGFR3 G697C", "assay": "binding, competition with immobilised ligand", "setting": "1 µM", "remaining binding": "34%"}
{"Structure (SMILES)": "O=C(Nc1c[nH]nc1C(=O)NC1CCNCC1)c1cc(F)cc(F)c1", "target": "FGFR3", "assay": "binding, competition with immobilised ligand", "setting": "1 µM", "remaining binding": "100%"}
{"Structure (SMILES)": "COc1ncc2cc3ccccc3nc2c1C#N", "target": "FGFR3", "assay": "cell-free assay, competition with immobilised ligand", "setting": "5 µM", "remaining binding": "100%"}
{"Structure (SMILES)": "CCC(=O)N[C@H]1CC[C@@H](C(=O)N(C)c2ccc(-c3nc4ccccc4o3)cc2)C1", "target": "FGFR3 G697C", "assay": "cell-free assay, competition with immobilised ligand", "setting": "1 µM", "remaining binding": "100%"}
{"Structure (SMILES)": "Cc1cnn2ncc(-c3ccnc(N(C)C)n3)c2c1", "target": "FGFR3", "assay": "binding", "setting": "1 µM", "remaining binding": "100%"}
{"Structure (SMILES)": "O=C1NC(c2ccccn2)Sc2ccccc21 (stereo not shown)", "target": "FGFR3", "assay": "cell-free assay, competition with immobilised ligand", "setting": "1 µM", "remaining binding": "97%"}
{"Structure (SMILES)": "O=C(c1ccc(Nc2ncc(Cl)c(-c3ccc(Cl)s3)n2)cc1)N1CCC(N2CCCC2)CC1", "target": "FGFR3 G697C", "assay": "binding, competition with immobilised ligand", "setting": "1 µM", "remaining binding": "4.9%"}
{"Structure (SMILES)": "CC(=O)N1CCC(c2ccc(C(=O)NC(=N)N)cc2C(F)(F)F)CC1", "target": "FGFR3 G697C", "assay": "cell-free assay, competition with immobilised ligand", "setting": "1 µM", "remaining binding": "98%"}
{"Structure (SMILES)": "N[C@@H]1CCN(c2nccc(-c3cnn4ncccc34)n2)C1", "target": "FGFR3", "assay": "binding", "setting": "1 µM", "remaining binding": "100%"}
{"Structure (SMILES)": "CCCCN(CCCC)C(=O)CN1C[C@@H](c2cc(OC)c3c(c2)OCO3)[C@H](C(=O)O)[C@H]1CC(C)(C)CCC", "target": "FGFR3", "assay": "cell-free assay, competition with immobilised ligand", "setting": "1 µM", "remaining binding": "88.5%"}
{"Structure (SMILES)": "CNC(=O)[C@@H]1CC[C@@H](n2c(-c3ccc4cnccc4c3)nc3ccc(C(=O)NCc4cccc(C(N)=O)c4)cc32)C1", "target": "FGFR3", "assay": "binding, competition with immobilised ligand", "setting": "1 µM", "remaining binding": "100%"}
{"Structure (SMILES)": "Cn1nc(C(=O)NCc2ccc(C(=O)O)cc2)cc1-c1ccc2[nH]ccc2c1", "target": "FGFR3 G697C", "assay": "cell-free assay, competition with immobilised ligand", "setting": "0.1 µM", "remaining binding": "82%"}
{"Structure (SMILES)": "CC(C)(C)c1ccc(-c2nc(CBr)nn2-c2cccc(O)c2)cc1", "target": "FGFR3", "assay": "cell-free assay, competition with immobilised ligand", "setting": "10 µM", "remaining binding": "93%"}
